The text below walks through data of ChEMBL document CHEMBL1287787, “Design and synthesis of disubstituted thiophene and thiazole based inhibitors of JNK” (Bioorg Med Chem Lett, 2010).

Structures are written as SMILES.

Data set [1] concerns the target Mitogen-activated protein kinase 1 (Homo sapiens, UniProt P28482). Description: Inhibition of recombinant Erk2 after 60 mins by TR-FRET assay.
The target of data set [2] is Mitogen-activated protein kinase 10 (Homo sapiens, UniProt P53779). Description: Inhibition of recombinant JNK3 after 60 mins by TR-FRET assay.
Mitogen-activated protein kinase 10, sequence (P53779 whole entry): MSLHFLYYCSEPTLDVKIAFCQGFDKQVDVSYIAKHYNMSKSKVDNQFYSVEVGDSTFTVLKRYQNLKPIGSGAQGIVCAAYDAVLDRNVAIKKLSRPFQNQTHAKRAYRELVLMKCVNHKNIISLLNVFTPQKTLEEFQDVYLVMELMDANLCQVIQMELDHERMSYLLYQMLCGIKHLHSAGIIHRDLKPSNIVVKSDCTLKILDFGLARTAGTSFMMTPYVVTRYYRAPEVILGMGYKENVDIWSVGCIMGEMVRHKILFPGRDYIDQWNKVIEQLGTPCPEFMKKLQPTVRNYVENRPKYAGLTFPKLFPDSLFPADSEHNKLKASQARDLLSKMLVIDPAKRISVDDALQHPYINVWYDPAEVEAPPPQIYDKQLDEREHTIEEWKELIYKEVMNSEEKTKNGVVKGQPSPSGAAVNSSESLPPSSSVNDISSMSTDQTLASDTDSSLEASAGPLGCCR
The next data set concerns MDR1. Description: Permeability from apical to basolateral side of MDCK cells expressing MDR1 after 120 mins. The format is ADME, cell-based, Canis lupus familiaris. The note with it: dog, read-out: permeability.
Data set [3] addresses Mitogen-activated protein kinase 8 (Homo sapiens, UniProt P45983). Kind of data set: Inhibition of recombinant JNK1 after 60 mins by TR-FRET assay.
The target of data set [4] is Mitogen-activated protein kinase 14 (Homo sapiens, UniProt Q16539). Kind of data set: Inhibition of recombinant p38alpha after 60 mins by TR-FRET assay.
Mitogen-activated protein kinase 14, sequence (Q16539 whole entry): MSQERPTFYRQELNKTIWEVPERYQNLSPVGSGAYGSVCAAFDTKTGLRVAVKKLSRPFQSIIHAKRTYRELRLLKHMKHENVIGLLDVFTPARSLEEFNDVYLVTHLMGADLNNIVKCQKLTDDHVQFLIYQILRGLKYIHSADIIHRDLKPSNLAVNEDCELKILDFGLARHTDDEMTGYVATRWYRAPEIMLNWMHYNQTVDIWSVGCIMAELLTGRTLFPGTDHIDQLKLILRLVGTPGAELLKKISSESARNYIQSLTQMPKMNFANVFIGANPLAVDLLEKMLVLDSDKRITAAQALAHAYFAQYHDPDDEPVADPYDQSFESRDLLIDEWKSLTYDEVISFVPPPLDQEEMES
A short description of data set [5]: Metabolic stability in human liver microsomes assessed as compound remaining after 30 mins. The format is ADME, Microsome. The note with it: read-out: Stability. In a few lines: (§1)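 Test compound incubated with mouse or human liver microsomes for 30 min. Read-out is the percent of parent compound remaining at the end of the incubation.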
Data set [6] deals with Mitogen-activated protein kinase 9 (Homo sapiens, UniProt P45984). Description: Inhibition of recombinant JNK2 after 60 mins by TR-FRET assay.
Mitogen-activated protein kinase 9, sequence (P45984 whole entry): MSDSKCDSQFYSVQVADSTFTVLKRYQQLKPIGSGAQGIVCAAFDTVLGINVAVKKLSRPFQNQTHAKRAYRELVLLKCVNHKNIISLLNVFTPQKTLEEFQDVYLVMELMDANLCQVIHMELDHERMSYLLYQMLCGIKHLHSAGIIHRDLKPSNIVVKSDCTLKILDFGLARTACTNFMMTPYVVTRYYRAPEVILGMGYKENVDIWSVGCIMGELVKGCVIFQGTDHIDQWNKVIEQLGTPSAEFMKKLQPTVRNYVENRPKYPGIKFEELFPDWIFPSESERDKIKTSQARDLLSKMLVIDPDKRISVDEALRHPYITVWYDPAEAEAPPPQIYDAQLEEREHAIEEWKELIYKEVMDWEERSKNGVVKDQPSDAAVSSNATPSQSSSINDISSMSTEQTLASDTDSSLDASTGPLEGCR
Data set [7] in a line: Metabolic stability in mouse liver microsomes assessed as compound remaining after 30 mins. It is filed as ADME, Microsome. The settings on record: read-out: Stability. In a few lines:
as §1

The test system of a further data set is MDCK. Description: Efflux ratio of permeability from […] side in MDCK cells expressing p-gp after 120 mins. The format is ADME, cell-based, Canis lupus familiaris. The settings on record: dog, 2 h.

Mitogen-activated protein kinase 8, sequence (P45983 whole entry): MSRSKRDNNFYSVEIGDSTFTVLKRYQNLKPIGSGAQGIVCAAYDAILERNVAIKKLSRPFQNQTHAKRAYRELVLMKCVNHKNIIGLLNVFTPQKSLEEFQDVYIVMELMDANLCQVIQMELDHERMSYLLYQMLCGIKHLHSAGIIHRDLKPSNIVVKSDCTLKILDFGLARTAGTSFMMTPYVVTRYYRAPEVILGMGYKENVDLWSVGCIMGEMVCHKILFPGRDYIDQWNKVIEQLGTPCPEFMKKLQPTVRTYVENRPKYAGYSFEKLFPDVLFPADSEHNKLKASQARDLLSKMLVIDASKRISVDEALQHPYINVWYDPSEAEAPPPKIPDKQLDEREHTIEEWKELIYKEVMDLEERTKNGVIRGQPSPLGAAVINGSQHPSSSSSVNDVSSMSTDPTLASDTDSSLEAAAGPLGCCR
Mitogen-activated protein kinase 1, sequence (P28482 whole entry): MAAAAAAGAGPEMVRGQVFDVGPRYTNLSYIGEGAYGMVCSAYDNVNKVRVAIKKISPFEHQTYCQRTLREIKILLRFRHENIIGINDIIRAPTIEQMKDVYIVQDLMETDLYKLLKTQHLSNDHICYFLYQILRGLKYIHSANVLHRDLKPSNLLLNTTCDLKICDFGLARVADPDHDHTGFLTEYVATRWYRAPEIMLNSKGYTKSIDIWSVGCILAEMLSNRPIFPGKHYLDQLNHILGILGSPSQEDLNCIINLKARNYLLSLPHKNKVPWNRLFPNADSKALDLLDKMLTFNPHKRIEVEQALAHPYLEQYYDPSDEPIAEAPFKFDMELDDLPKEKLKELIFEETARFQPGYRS

For `COc1ccc(CC(=O)Nc2ccsc2-c2cnccn2)cc1`, the IC50 was > 50 µM in data set [1]; 1.5 µM in [2]; 1.1 µM in data set [3]; > 50 µM in data set [4]; 5.7 µM in data set [6]. Moreover, the Papp A→B at 2 h with MDR1 was 22.2 ×10⁻⁶ cm/s. Moreover, the remaining at 0.5 h in [5] and in [7] was 0% throughout.

As for `COc1ccc(CC(=O)Nc2ccsc2-n2nccn2)cc1`, the values for the IC50 in [2], in data set [3] and in data set [6] were 1.5 µM, 0.83 µM and 5 µM, respectively. In the data set with MDR1, the Papp A→B at 2 h came to 15 ×10⁻⁶ cm/s. Also, the values for the remaining at 0.5 h in [5] and in data set [7] were 0% and 1%, respectively.

Turning to `COc1ccc(CC(=O)Nc2ccsc2-c2cn(C)cn2)cc1`, the IC50 was > 50 µM in data set [1]; 31 µM in data set [2]; 23.9 µM in data set [3]; > 50 µM in data set [4]; > 50 µM in data set [6]. Moreover, the Papp A→B at 2 h in the data set on MDR1 was 7 ×10⁻⁶ cm/s. For the same compound, the remaining at 0.5 h in data set [5] came to 49%; in data set [7], 1%.

In the case of `COc1ccc(CC(=O)Nc2ccsc2-c2nc(C(F)(F)F)n[nH]2)cc1`, the IC50 in [1] is > 50 µM; in [2] it was 5.9 µM; in data set [3] it was 3.4 µM; in data set [4], > 50 µM; in [6], 15 µM. Further, the remaining at 0.5 h in [5] was 71%; in data set [7], 8%.

For the compound `O=C(Cc1cccc2cnccc12)Nc1scnc1-c1cnccn1`, the IC50 in data set [1] was > 50 µM; in data set [2] it was 0.47 µM; in [3], 0.41 µM; in data set [4] it was > 50 µM; in data set [6], 2 µM. Further, in the data set with MDCK, the Ratio is reported as 0.73. In addition, the remaining at 0.5 h amounted to 2% in data set [5] and 3% in data set [7].

In the case of `COc1ccc(CC(=O)Nc2ccsc2-c2nc(N)n[nH]2)cc1`, the IC50 in data set [1] is > 50 µM; in [4], > 50 µM; in [6], 8.7 µM. In the data set on MDR1, the Papp A→B at 2 h is 24.3 ×10⁻⁶ cm/s. Besides, the remaining at 0.5 h in data set [5] came to 87%; in [7], 44%.

On to `COC(=O)c1ncsc1NC(=O)Cc1cccc2cnccc12`, for which the IC50 in data set [1] is > 50 µM; in [2], 1.6 µM; in data set [3], 1.7 µM; in data set [4], > 50 µM; in [6], 5.3 µM. The Ratio in the data set with MDCK amounted to 0.8. Also, the remaining at 0.5 h was 41% in [5] and 11% in data set [7].

Consider `COC(=O)c1sccc1NC(=O)Cc1cccc2cnccc12`, for which the IC50 in data set [1] was > 50 µM; in data set [2], 0.61 µM; in data set [3] it was 0.27 µM; in data set [4], > 50 µM; in data set [6], 3.1 µM.

Regarding `COc1ccc(CC(=O)Nc2ccsc2N2CCOC2=O)cc1`, the IC50 was 37 µM in [2], > 50 µM in data set [3] and > 50 µM in data set [6]. Moreover, the Papp A→B at 2 h in the data set with MDR1 stood at 26 ×10⁻⁶ cm/s. Further, the remaining at 0.5 h in [5] was determined as 83%; in [7] it was 26%.

Regarding `COC(=O)c1n[nH]cc1NC(=O)Cc1cccc2ccccc12`, the IC50 in data set [1] was > 50 µM; in data set [2], 5.4 µM; in data set [3] it was 2.1 µM; in data set [4], > 50 µM; in [6] it was 26.7 µM.

`O=C(Cc1cccc2cnccc12)Nc1scnc1-c1ncn[nH]1`: the IC50 in [1] was 24 µM; in data set [2], 0.82 µM; in [3] it was 0.71 µM; in data set [4] it was > 50 µM; in data set [6], 2.6 µM. Besides, the Ratio in the data set with MDCK is recorded as 5. Further, the remaining at 0.5 h came out at 14% in data set [5] and 15% in data set [7].

Turning to `COc1ccc(CC(=O)Nc2ccsc2-c2c[nH]c(C)n2)cc1`, the IC50 in data set [1] is > 50 µM; in [2] it was 27 µM; in data set [3] it was 23.4 µM; in [4], > 50 µM; in [6], > 50 µM. For the same compound, the Papp A→B at 2 h in the data set with MDR1 turned out to be 33.8 ×10⁻⁶ cm/s. In addition, the remaining at 0.5 h was 17% in [5] and 0% in data set [7].
